High-throughput results from PubChem.
A3A deaminase – human APOBEC3A DNA deaminase inhibition; inhibition, % at 20 µM; P31941; recombinant A3A, FAM/TAMRA ssDNA deamination fluorescence; hit rate 0.41% among 330,000; AID 493011;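 active = at least 40% inhibition at 20 µM here, with at most 30% in a related deaminase screen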;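 also: plate controls were A3A with DMSO for no effect and wells lacking A3A enzyme for full effect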
TbMetRS inhib – Trypanosoma brucei MetRS inhibition. purified T. brucei MetRS, ATP depletion, Kinase-Glo luminescence. inhibition, % at 11.9 µM. hit rate 0.4% among 360,000;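 active = inhibition above a per-plate cutoff of the control wells' mean inhibition plus 3 SD, cut at about 5.5% in these data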;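 also: 0% = DMSO wells median and 100% = median of wells with control inhibitor compound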
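Test system: purified T. brucei MetRS enzyme. Also added: ATP, methionine and E. coli bulk tRNA substrates. Compound: 11.9 µM single point. Schedule: 15 min enzyme-compound preincubation, 2 h reaction, 10 min detection, 25 °C. Signal: luciferase luminescence of residual ATP, Kinase-Glo. Evaluation: percent inhibition versus plate control medians. Controls: DMSO wells, low control.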
PHOSPHO1 inh – inhibitors of human PHOSPHO1 phosphatase; hit rate 1.1% among 290,000; inhibition, % at 13.3 µM; Q8TCT1; recombinant PHOSPHO1, absorbance phosphatase assay; in the data active = inhibition above about 60%
Target sequence (Q8TCT1 whole entry, looked up): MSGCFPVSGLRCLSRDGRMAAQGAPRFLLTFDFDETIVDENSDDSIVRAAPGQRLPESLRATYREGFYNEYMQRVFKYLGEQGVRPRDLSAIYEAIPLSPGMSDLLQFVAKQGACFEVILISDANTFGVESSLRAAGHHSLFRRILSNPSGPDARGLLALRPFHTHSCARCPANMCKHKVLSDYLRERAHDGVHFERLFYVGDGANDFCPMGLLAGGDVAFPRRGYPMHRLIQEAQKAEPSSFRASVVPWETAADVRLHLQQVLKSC
APOBEC3G inh – APOBEC3G (human) deaminase inhibition; Q9HC16; recombinant A3G, ssDNA deamination FAM/TAMRA fluorescence; inhibition, % at 20 µM; hit rate 0.28% among 330,000; AID 493012;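 active = inhibition of at least 40% at 20 µM, with no more than 30% in the related APOBEC3A deaminase screen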;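 also: plate controls were DMSO wells with A3G for no effect and wells lacking A3G enzyme for full effect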
p-CIP stab down – p/CIP protein destabilization. F442A p/CIP-EGFP cells, EGFP fluorescence, 16 h. decrease of EGFP signal, % at 10 µM. hit rate 0.01% among 290,000. AID 1984;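 active = EGFP signal decrease of at least 30% at 10 µM or well 3 SD below plate mean, unless failing retest; inactive = the rest, including hits failing retest or dose response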
A3G conf – APOBEC3G (human) deaminase inhibition, confirmed. shares compounds with APOBEC3G inh. recombinant A3G ssDNA deaminase, UDG/FAM-TAMRA fluorescence. inhibition, % at 20 µM. hit rate 72% among 890. AID 493152;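 active = inhibition reaching a set limit in any replicate at 20 µM, the limit being 80% of the first screen's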
UDG A3G counter – counter-screen for APOBEC3G inhibitors: E. coli UDG; UDG counterscreen, FAM/TAMRA oligo fluorescence; inhibition, % at 20 µM; 710 tested, under 10 active; shares compounds with APOBEC3G inh;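 active = compounds giving 40% or more inhibition at 20 µM in any one of the three replicates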;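 also: plate controls were DMSO wells with UDG and oligo for no effect and DMSO wells lacking both for full effect; inhibitors lower the FAM signal released by uracil excision and alkaline cleavage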
Target sequence (P12295 whole entry, looked up): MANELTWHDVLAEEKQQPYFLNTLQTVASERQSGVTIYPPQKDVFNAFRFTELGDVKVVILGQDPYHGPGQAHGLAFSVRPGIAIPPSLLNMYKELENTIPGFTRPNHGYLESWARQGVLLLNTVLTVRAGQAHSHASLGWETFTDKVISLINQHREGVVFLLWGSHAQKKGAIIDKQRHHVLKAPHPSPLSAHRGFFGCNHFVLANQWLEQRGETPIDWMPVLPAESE
Numbers without * were called inactive; . = not tested or not shown. The list is not random: actives were taken first. Their share in the collection is about 1.8%.

SMILES | A3A deaminase | TbMetRS inhib | PHOSPHO1 inh | APOBEC3G inh | p-CIP stab down | A3G conf | UDG A3G counter
CCCCCC(=O)N(O)C1CC(=O)N(c2ccccc2)C1=O (stereo not given) | -0.1 | -0.3 | 4.9 | 41.7* | -6.8 | 43.4* | 6.7
O=C(NCCc1ccccc1Cl)C1CCC(=O)N(Cc2cccc(C(F)(F)F)c2)C1 (stereo not given) | -1.7 | 0.4 | 37.6 | -4.1 | -10.3 | . | .
Clc1cc(Br)ccc1OCCn1ccnc1 | -5.4 | 0.2 | 5.7 | -6.2 | 0.3 | . | .
CCOC(=O)CSc1nc2c(sc(=S)n2-c2ccccc2)c(=O)n1-c1ccc(OC)cc1OC | 3.6 | -1.5 | 13.4 | 40.8* | -2.1 | 28.5* | -4.2
O=C(Nc1ccc2nc(C(F)(F)F)[nH]c2c1)[C@@H]1O[C@H](CO)[C@@H](O)[C@H]1O | . | -0.1 | . | . | . | . | .
c1ccc(CCc2nn3c(Cn4cnc5ccccc54)nnc3s2)cc1 | 0.3 | 0.1 | 69.3* | 49.0* | -12.1 | 20.8* | -5.7
Cn1c(-c2sccc2OCc2ccccc2)n[nH]c1=S | -1.1 | -0.1 | 99.1* | 45.3* | -2.4 | 78.2* | -3.6
Cc1cc(-c2n[nH]c(=S)n2-c2ccc(F)cc2)nn1C | 3.2 | -1.1 | -67.9 | 62.6* | 12.3 | 59.9* | -3.7
Cc1ccc(/C=N/n2c(-c3ccco3)n[nH]c2=S)s1 | -6.0 | 0.2 | 46.5 | 40.7* | -8.1 | 74.8* | 0.8
CCn1c(CSCc2ccccc2)n[nH]c1=S | -3.5 | 0.0 | -84.2 | 40.5* | -1.0 | 84.9* | -1.2
COc1cccc(Nc2n[nH]c(=S)s2)c1 | 1.4 | 0.2 | 48.7 | 58.3* | -1.9 | 62.6* | 2.3
COCC(=O)Oc1c(S(=O)(=O)c2ccccc2)c(C)nn1C(C)(C)C | 0.8 | -1.5 | 9.3 | 92.9* | -5.5 | -0.3 | .
O=C(/C=C/c1ccccc1)Nc1cccc(S(=O)(=O)Nc2ccccc2F)c1 | 5.9 | -0.8 | -16.3 | 71.0* | -10.9 | 60.0* | 3.1
CCc1ccc(-n2c(C)n[nH]c2=S)cc1 | -5.6 | -0.9 | 24.1 | 56.4* | -4.9 | 61.3* | 2.1
CC(C)CC(=O)Nc1nc(=S)ss1 | 2.3 | 0.5 | 10.1 | 4.4 | -5.6 | . | .
O=C(CSc1ccccn1)c1ccc(F)cc1 | -4.6 | 0.2 | 58.6 | -4.5 | -2.8 | . | .
CCn1nnnc1-c1ccc(OC)c(S(=O)(=O)Nc2ccccc2OC)c1 | . | -0.1 | . | . | . | . | .
CSCCC(c1nc2ccccc2[nH]1)n1c(/C=C/c2ccc(F)c(F)c2)nc2ccccc21 (stereo not given) | . | 0.8 | . | . | . | . | .
Cc1cc(C(=O)CSc2nc3ccccc3[nH]2)c(C)n1C | 0.4 | -0.1 | 50.6 | -4.6 | -1.5 | . | .
CCC(=O)N1CC2(CC(c3cccc(NC(=O)CC(c4ccccc4)c4ccccc4)c3)=NO2)C[C@H]1C(N)=O (stereo not given in full) | 1.7 | -0.2 | 22.1 | -10.6 | 2.9 | . | .
Cc1nn(-c2ccccc2)c(C)c1/C=N/n1c(-c2ccncc2)n[nH]c1=S | -4.0 | -0.7 | 17.9 | 41.7* | 6.0 | 76.6* | 0.9
CC(=O)N(C1=C(Cl)C(=O)c2ccccc2C1=O)C1CCCCC1 | 5.2 | 0.2 | -81.6 | 83.3* | -43.7 | 91.8* | -1.1
COc1ccc(C2CC(=O)N3CN(c4ccc(C)c(Cl)c4)CSC3=C2C#N)cc1OC (stereo not given) | -2.5 | 1.4 | 81.0* | 45.1* | -20.0 | 18.6 | -2.4
CCOC(=O)c1sc(=S)n(-c2cc(OC)ccc2OC)c1N | 3.2 | -0.3 | 45.1 | 59.8* | -19.8 | 26.8 | .
O=C(NN1C(=O)c2ccccc2NC1c1ccccn1)c1ccccc1 (stereo not given) | 1.7 | -0.1 | -17.6 | 0.8 | -25.3 | . | .
O=c1c2ccccc2cnn1Cc1n[nH]c(=S)n1-c1ccc(Cl)cc1 | -2.2 | -0.4 | 18.5 | 41.7* | -9.6 | 77.5* | -2.8
O=C1NC2(CCCCC2)C(=O)N1CCS(=O)(=O)Oc1ccc(Br)cc1 | -3.5 | 0.5 | 48.0 | -10.0 | -9.4 | . | .
CCOc1cc(/C=C2\CCCc3c2nc2ccccc2c3C(=O)O)ccc1OC | 21.4 | -0.6 | 19.0 | 47.8* | -103.6 | 17.8 | .
COc1cccc(S(=O)(=O)NCc2ccc(C(=O)N3CCN(c4ccccc4)CC3)cc2)c1 | -0.7 | -0.6 | 56.2 | -4.6 | -7.6 | . | .
Cc1ccc(NC(=O)C2CCN(c3nc(C)cc(C)n3)CC2)cc1 | -0.2 | -0.3 | -3.0 | 47.6* | -1.8 | -7.1 | -0.4
